Source: ChEMBL document CHEMBL1800043, “(-)-Duryne and its homologues, cytotoxic acetylenes from a marine Sponge Petrosia sp” (J Nat Prod, 2011)
pIC50: −log10 of the molar value.

Each compound was assayed on HeLa (assay: Cytotoxicity against human HeLa cells after 72 hrs by MTT assay).
Assay type: functional, cell-based
Procedure, shortened: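 HeLa cells grown in DMEM with 10% FBS, 2 μg/mL gentamycin and 2 μg/mL antibiotic-antimycotic at 37 °C under 5% CO2. Seeded at 1 × 10^4 cells/mL and preincubated 24 h. Sample added, then incubated 72 h. MTT (1 mg/mL saline) added for 3 h. Supernatant discarded, formazan dissolved in DMSO, absorbance read for IC50. Adriamycin was the positive control.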

SMILES | pIC50
C#C[C@H](O)/C=C/CCCCCCCCC/C=C\CCCCCCCCC/C=C/[C@@H](O)C#C | 6.30
C#C[C@H](O)/C=C/CCCCCCCCC/C=C\CCCCCCCCCCC/C=C/[C@@H](O)C#C | 6.59
C#C[C@H](O)/C=C/CCCCC/C=C\CCCC/C=C\CCCCCCCCC/C=C/[C@@H](O)C#C | 6.59
C#C[C@H](O)/C=C/CCCCCCC/C=C\CCCC/C=C\CCCCCCCCC/C=C/[C@@H](O)C#C | 7.00
C#C[C@H](O)/C=C/CCCCCCCCC/C=C\CCCC/C=C\CCCCCCCCC/C=C/[C@@H](O)C#C | 7.10
C#C/C=C\[C@@H](O)CCCCCCCCCCC/C=C\CCCCCCCCC/C=C/[C@@H](O)C#C | 6.47
COc1cccc2c1C(=O)c1c(O)c3c(c(O)c1C2=O)C[C@@](O)(C(=O)CO)C[C@@H]3O[C@H]1C[C@H](N)[C@H](O)[C@H](C)O1 [DOXORUBICIN] | 5.79
